Reference: article PMC7717620 (Nucleosides, nucleotides & nucleic acids, 2019)
Entries after “also recorded” stand apart in the source; their conditions may differ.

Key:
human cardiomyocytes [1] = assay: recording of human cardiomyocyte beating patterns; assay type: cell-based
various cell lines = settings: up to 100 μM; cited from earlier work
[2] = system: primary human hepatocytes; assay: intracellular metabolism in primary human hepatocytes; assay type: in vitro ADME; settings: 50 μM, 4 h
[3] = system: HCV genotype 1 b RNA replication; assay: subgenomic HCV replicon system, inhibition of HCV RNA replication in Huh-7 cells; assay type: cell-based, hepatitis C virus; settings: HCV genotype 1 b subgenomic replicon
In short: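 HCV genotype 1b subgenomic replicon in Huh-7 cells. HCV RNA and cellular ribosomal RNA were extracted and amplified, so replication and cytotoxicity were read in the same cells.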

[4] = single dose escalation and seven day repeat dosing in dogs; settings: dog, in vivo
primary rat hepatocytes = assay: intracellular metabolism in primary rat hepatocytes; assay type: in vitro ADME; settings: 50 μM, 4 h
HepG2 cells [5] = settings: up to 50 μM; cited from earlier work
[6] = system: primary monkey hepatocytes; assay: intracellular metabolism in primary monkey hepatocytes; assay type: in vitro ADME; settings: 50 μM, 4 h
Huh-7 cells = assay: intracellular metabolism in Huh-7 cells; assay type: in vitro ADME, human; settings: Huh-7, 50 μM, 4 h
[7] = single dose escalation and seven day repeat dosing in rats; settings: rat, in vivo
primary dog hepatocytes = assay: intracellular metabolism in primary dog hepatocytes; assay type: in vitro ADME; settings: 50 μM, 4 h
human cardiomyocytes [8] = assay: cellular accumulation and metabolism in human cardiomyocytes; assay type: in vitro ADME; settings: 10 μM
HepG2 cells [9] = assay: intracellular metabolism in HepG2 cells; assay type: in vitro ADME, human; settings: HepG2, 50 μM, 4 h
[10] = system: primary mouse hepatocytes; assay: intracellular metabolism in primary mouse hepatocytes; assay type: in vitro ADME; settings: 50 μM, 4 h

Compound: CC(C)OC(=O)CCc1ccccc1OP(=O)(N[C@@H](C)C(=O)OC(C)C)OC[C@H]1O[C@@H](n2cnc3c(N)nc(N)nc32)[C@](C)(O)[C@@H]1O (stereo partly drawn) [DAPN-PD, Isopropyl 3-(2-(((((2R,3R,4R,5R)-5-(2,6-diamino-9H-purin-9-yl)-3,4-dihydroxy-4-methyltetrahydrofuran-2-yl)methoxy)(((S)-1-isopropoxy-1-oxopropan-2-yl)amino)phosphoryl)oxy)phenyl)propanoate]
- Beating rate of human cardiomyocytes (human cardiomyocytes [1]; 2 μM, 2 h): 33.5 ± 0.7 beats/minute
- Beating rate of human cardiomyocytes (human cardiomyocytes [1]; 2 μM, 4 h): 34.0 ± 0 beats/minute
- Beating rate of human cardiomyocytes (human cardiomyocytes [1]; 2 μM, 8 h): 37.0 ± 0 beats/minute
- Beating rate of human cardiomyocytes (human cardiomyocytes [1]; 2 μM, 12 h): 36.0 ± 0 beats/minute
- Beating rate of human cardiomyocytes (human cardiomyocytes [1]; 2 μM, 24 h): 34.0 ± 1.4 beats/minute
- Beating rate of human cardiomyocytes (human cardiomyocytes [1]; 2 μM, 48 h): 27.5 ± 0.7 beats/minute
- change in beating rate or rhythm of cardiomyocytes (observation) (human cardiomyocytes [1]; 2 μM, up to 48 h): did not observe beating changes
- Beating rate of human cardiomyocytes (human cardiomyocytes [1]; 10 μM, 2 h): 24.5 ± 0.7 beats/minute
- Beating rate of human cardiomyocytes (human cardiomyocytes [1]; 10 μM, 4 h): 23.5 ± 0.7 beats/minute
- Beating rate of human cardiomyocytes (human cardiomyocytes [1]; 10 μM, 8 h): 26.0 ± 1.4 beats/minute
- Beating rate of human cardiomyocytes (human cardiomyocytes [1]; 10 μM, 12 h): 25.5 ± 0.7 beats/minute
- Beating rate of human cardiomyocytes (human cardiomyocytes [1]; 10 μM, 24 h): 25.5 ± 0.7 beats/minute
- Beating rate of human cardiomyocytes (human cardiomyocytes [1]; 10 μM, 48 h): 25.5 ± 0.7 beats/minute
- change in beating rate or rhythm of cardiomyocytes (observation) (human cardiomyocytes [1]; 10 μM, up to 48 h): changes to both beat rate and rhythm were noted; also recorded: caused the beat rate to decrease
- Beating rate of human cardiomyocytes (human cardiomyocytes [1]; 50 μM, 2 h): 21.5 ± 0.7 beats/minute
- Beating rate of human cardiomyocytes (human cardiomyocytes [1]; 50 μM, 4 h): 21.0 ± 0 beats/minute
- Beating rate of human cardiomyocytes (human cardiomyocytes [1]; 50 μM, 8 h): 22.0 ± 0 beats/minute
- Beating rate of human cardiomyocytes (human cardiomyocytes [1]; 50 μM, 12 h): 21.0 ± 0 beats/minute
- Beating rate of human cardiomyocytes (human cardiomyocytes [1]; 50 μM, 24 h): 19.0 ± 0 beats/minute
- Beating rate of human cardiomyocytes (human cardiomyocytes [1]; 50 μM, 48 h): 17.0 ± 0 beats/minute
- rhythm of cardiomyocytes (observation) (human cardiomyocytes [1]; 10 and 50 μM): altered and irregular
- change in beating rate of cardiomyocytes (observation) (human cardiomyocytes [1]; 10 and 50 μM, up to 48 h): the beating rate dropped within 2 h then remained at a reduced rate out to 48 h
- in vitro cytotoxicity in various cell lines (various cell lines): no in vitro cytotoxicity
- Intracellular concentration: Prodrugs [2]: 70 ± 6 pmol/10^6 cells
- Replicon Huh-7 EC50 [3]: sub-micromolar
- NOAEL at 7 day [4]: < 40 mg/kg/day
- Intracellular concentration: Prodrugs (primary rat hepatocytes): 0.90 ± 0.50 pmol/10^6 cells
- mitochondrial toxicity or increase in lactic acid levels (HepG2 cells [5]): no mitochondrial toxicity or increase in lactic acid levels
- Intracellular concentration: Prodrugs [6]: 160 ± 4 pmol/10^6 cells
- Intracellular concentration: Prodrugs (Huh-7 cells): 170 ± 4 pmol/10^6 cells
- NOAEL at 7 day [7]: < 40 mg/kg/day
- Intracellular concentration: Prodrugs (primary dog hepatocytes): 6.3 ± 1.5 pmol/10^6 cells
- Intracellular concentration in human cardiomyocytes: Prodrugs (human cardiomyocytes [8]; 4 h): 70 ± 3 pmol/10^6 cells
- Intracellular concentration in human cardiomyocytes: Prodrugs (human cardiomyocytes [8]; 8 h): 51 ± 1 pmol/10^6 cells
- intact prodrug level, times lower than BMS-986094 (human cardiomyocytes [8]; human cardiomyocytes, 8 h): 16 times
- Intracellular concentration: Prodrugs (HepG2 cells [9]): 390 ± 33 pmol/10^6 cells
- Intracellular concentration: 2’-C-Me-G [10]: BLOQ
- Intracellular concentration: Prodrugs [10]: 13 ± 1 pmol/10^6 cells
